ChEMBL document CHEMBL4622977, “A CNS-Targeting Prodrug Strategy for Nuclear Receptor Modulators” (J Med Chem, 2020)
Activity calls are given as the source filed them. The rule behind the calls is not given here.

Columns and labels:
[1] = Prodrug conversion in C57BL/6 mouse brain assessed as [4-(4-hydroxy-3-iodophenoxy)-3,5-diiodophenyl]acetic acid level at 9.14 umol/kg, ip measured after 1 hr in presence of FAAH inhibitor PF-3845 by LC-MS/MS analysis; format: ADME, organism-based; settings: in vivo
Procedure, shortened: (§1)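 Male C57BL/6 mice (n=3) received PF-3845 at 1 mg/kg i.p., then prodrug at […] i.p. 1 h later; comparators received prodrug alone. Vehicle was DMSO. Whole brain was taken 1 h after prodrug and homogenized in water with d₆-sobetirome internal standard. It was extracted with EtOAc/MeCN and parent acid was measured by LC-MS/MS; mean ± SEM, 2-tailed unpaired t test.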

[2] = AUC (0.5 to 6 hrs) in C57BL/6 mouse brain assessed as [4-(4-hydroxy-3-iodophenoxy)-3,5-diiodophenyl]acetic acid level at 9.14 umol/kg, ip by LC-MS/MS analysis; format: ADME, organism-based; parameters: dose 9.14 umol/kg, time upper 6 hr, time lower 0.5 hr, route intraperitoneal; settings: in vivo
Procedure, shortened: (§2)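 Male wild-type C57BL/6 mice (8−10 weeks, n=3 per time point) received parent drug or equimolar prodrug at […] i.p. in DMSO. Brain and serum were collected at 0.5, 2 and 6 h. Parent acid was quantified by LC-MS/MS against vehicle-tissue standard curves with d₆-sobetirome internal standard. AUC0.5–6 h was computed from the time course; mean ± SEM.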

[3] = AUC (0.5 to 6 hrs) in C57BL/6 mouse serum assessed as [4-(4-hydroxy-3-iodophenoxy)-3,5-diiodophenyl]acetic acid level at 9.14 umol/kg, ip by LC-MS/MS analysis; format: ADME, organism-based; parameters: dose 9.14 umol/kg, time 0.5-6 hr, route intraperitoneal; settings: in vivo; procedure, shortened: as §2
[4] = Brain to serum concentration ratio, Kp of the compound in C57BL/6 mouse assessed as [4-(4-hydroxy-3-iodophenoxy)-3,5-diiodophenyl]acetic acid level at 9.14 umol/kg, ip by LC-MS/MS analysis; format: ADME, organism-based
Procedure, shortened: (§3)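 Brain-to-serum ratio Kp was calculated from brain and serum parent-drug AUC0.5–6 h (ng/g*h). These AUCs came from male C57BL/6 mice (n=3 per time point) given parent drug or equimolar prodrug at […] i.p. in DMSO, sampled at 0.5, 2 and 6 h. Parent acid was quantified by LC-MS/MS with d₆-sobetirome internal standard.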

[5] = AUC (0.5 to 6 hrs) in C57BL/6 mouse serum at 9.14 umol/kg, ip by LC-MS/MS analysis; format: ADME, organism-based; parameters: time upper 6 hr, dose 9.14 umol/kg, time lower 0.5 hr, route intraperitoneal; settings: in vivo; procedure, shortened: as §2
Mus musculus [6] = experiment: In vivo agonist activity at RAR in C57BL/6 mouse assessed upregulation of Adam10 gene expression in brain at 9.14 umol/kg, ip administered once daily for 7 days by Trizol reagent based RT-qPCR analysis; format: functional, organism-based
Procedure, shortened: (§4)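 Male C57BL/6 mice (n=5) were dosed once daily for 7 days i.p. with parent drug at […], equimolar prodrug, or vehicle. The vehicle was 1:1:8 Kolliphor:NMP:water. Target gene expression was compared between groups per tissue by 2-tailed unpaired t test.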

[7] = mouse, in vivo, ip
in vivo = settings: C57BL/6, mouse, brain/serum, ip, 9.14 umol/kg
[8] = Hepatotoxicity in C57BL/6 mouse assessed effect on Rarres2 gene expression at 9.14 umol/kg, ip administered once daily for 7 days by Trizol reagent based RT-qPCR analysis; settings: in vivo, 168 h
[9] = AUC (0.5 to 6 hrs) in C57BL/6 mouse brain assessed as GW501516 level at 9.14 umol/kg, ip by LC-MS/MS analysis; format: ADME, organism-based; parameters: time 0.5-6 hr, dose 9.14 umol/kg, route intraperitoneal; settings: in vivo; procedure, shortened: as §2
[10] = AUC (0.5 to 6 hrs) in C57BL/6 mouse serum assessed as GW501516 level at 9.14 umol/kg, ip by LC-MS/MS analysis; format: ADME, organism-based; parameters: dose 9.14 umol/kg, time upper 6 hr, time lower 0.5 hr, route intraperitoneal; settings: in vivo; procedure, shortened: as §2
[11] = Brain to serum concentration ratio, Kp of the compound in C57BL/6 mouse assessed as GW501516 level at 9.14 umol/kg, ip by LC-MS/MS analysis; format: ADME, organism-based; procedure, shortened: as §3
[12] = Prodrug conversion in C57BL/6 mouse brain assessed as GW501516 level at 9.14 umol/kg, ip measured after 1 hr in presence of FAAH inhibitor PF-3845 by LC-MS/MS analysis; format: ADME, organism-based; settings: in vivo; procedure, shortened: as §1
[13] = AUC (0.5 to 6 hrs) in C57BL/6 mouse brain assessed as GW7604 level at 9.14 umol/kg, ip by LC-MS/MS analysis; format: ADME, organism-based; parameters: time 0.5-6 hr, dose 9.14 umol/kg, route intraperitoneal; settings: in vivo; procedure, shortened: as §2
[14] = AUC (0.5 to 6 hrs) in C57BL/6 mouse serum assessed as GW7604 level at 9.14 umol/kg, ip by LC-MS/MS analysis; format: ADME, organism-based; parameters: time lower 0.5 hr, dose 9.14 umol/kg, time upper 6 hr, route intraperitoneal; settings: in vivo; procedure, shortened: as §2
[15] = Brain to serum concentration ratio, Kp of the compound in C57BL/6 mouse assessed as GW7604 level at 9.14 umol/kg, ip by LC-MS/MS analysis; format: ADME, organism-based; procedure, shortened: as §3
[16] = Prodrug conversion in C57BL/6 mouse brain assessed as GW7604 level at 9.14 umol/kg, ip measured after 1 hr in presence of FAAH inhibitor PF-3845 by LC-MS/MS analysis; format: ADME, organism-based; settings: in vivo; procedure, shortened: as §1
[17] = AUC (0.5 to 6 hrs) in C57BL/6 mouse brain assessed as tesaglitazar level at 9.14 umol/kg, ip by LC-MS/MS analysis; format: ADME, organism-based; parameters: time upper 6 hr, dose 9.14 umol/kg, time lower 0.5 hr, route intraperitoneal; settings: in vivo; procedure, shortened: as §2
[18] = AUC (0.5 to 6 hrs) in C57BL/6 mouse serum assessed as tesaglitazar level at 9.14 umol/kg, ip by LC-MS/MS analysis; format: ADME, organism-based; parameters: time lower 0.5 hr, dose 9.14 umol/kg, time upper 6 hr, route intraperitoneal; settings: in vivo; procedure, shortened: as §2
[19] = Brain to serum concentration ratio, Kp of the compound in C57BL/6 mouse assessed as tesaglitazar level at 9.14 umol/kg, ip by LC-MS/MS analysis; format: ADME, organism-based; procedure, shortened: as §3
[20] = Prodrug conversion in C57BL/6 mouse brain assessed as tesaglitazar level at 9.14 umol/kg, ip measured after 1 hr in presence of FAAH inhibitor PF-3845 by LC-MS/MS analysis; format: ADME, organism-based; settings: in vivo; procedure, shortened: as §1
Mus musculus [21] = experiment: In vivo agonist activity at PPAR in C57BL/6 mouse assessed upregulation of Pgc1-alpha gene expression at 9.14 umol/kg, ip administered once daily for 7 days by Trizol reagent based RT-qPCR analysis; format: functional, organism-based; procedure, shortened: as §4
[22] = Renal toxicity in C57BL/6 mouse assessed effect on Fasn gene expression in kidney at 9.14 umol/kg, ip administered once daily for 7 days by Trizol reagent based RT-qPCR analysis; format: organism-based; settings: in vivo, 168 h; procedure, shortened: as §4

Q: For CNC(=O)Cc1cc(I)c(Oc2ccc(O)c(I)c2)c(I)c1, which Drug metabolism [1] is on record?
A: Metabolite_Detected

Q: And the AUC [2]?
A: 155.8 ng·h/g

Q: What about the AUC [3] of the same compound?
A: 4020 ng·h/g

Q: And the Kp [4]?
A: 0.039

Q: For CC1(C)CCSc2ccc(C#Cc3ccc(C(=O)O)cn3)cc21 [TAZAROTENIC ACID], which AUC [5] is on record?
A: 314.5 ng·h/g

Q: And the Activity (Mus musculus [6])?
A: inactive

Q: And the AUC [7]?
A: 38.5 ng·h/g

Q: What about the Kp (in vivo) of the same compound?
A: 0.12

Q: What about the Activity [8] of the same compound?
A: Toxic

Q: Which AUC [5] does the source give for CC(C)(Oc1ccc(CCNC(=O)c2ccc(Cl)cc2)cc1)C(=O)O [BEZAFIBRATE] here?
A: 420.7 ng·h/g

Q: What about the AUC [7] of the same compound?
A: 5.5 ng·h/g

Q: What about the Kp (in vivo) of the same compound?
A: 0.013

Q: For O=C(O)Cc1cccc(OCCCN(Cc2cccc(C(F)(F)F)c2Cl)CC(c2ccccc2)c2ccccc2)c1, which AUC [5] is on record?
A: 8853 ng·h/g

Q: What about the AUC [7] of the same compound?
A: 1867 ng·h/g

Q: What about the Kp (in vivo) of the same compound?
A: 0.21

Q: With CNC(=O)COc1ccc(SCc2sc(-c3ccc(C(F)(F)F)cc3)nc2C)cc1C as the compound, how does the AUC [9] read?
A: 146.3 ng·h/g

Q: What about the AUC [10] of the same compound?
A: 2705 ng·h/g

Q: What about the Kp [11] of the same compound?
A: 0.054

Q: What about the Drug metabolism [12] of the same compound?
A: Metabolite_Detected

Q: Which AUC [13] does the source give for CC/C(=C(\c1ccc(O)cc1)c1ccc(/C=C/C(=O)NC)cc1)c1ccccc1 here?
A: 18.03 ng·h/g

Q: What about the AUC [14] of the same compound?
A: 17.77 ng·h/g

Q: And the Kp [15]?
A: 1.01

Q: And the Drug metabolism [16]?
A: Metabolite_Notdetected

Q: Which results are given for CCCc1c(OCCCSc2ccc(CC(=O)O)cc2Cl)ccc2c(C(F)(F)F)noc12?
A: AUC [5]: 2140 ng·h/g; AUC [7]: 67.35 ng·h/g; Kp (in vivo): 0.03

Q: For CCO[C@@H](Cc1ccc(OCCc2ccc(OS(C)(=O)=O)cc2)cc1)C(=O)NC, which AUC [17] is on record?
A: 21.9 ng·h/g

Q: And the AUC [18]?
A: 374.1 ng·h/g

Q: And the Kp [19]?
A: 0.06

Q: And the Drug metabolism [20]?
A: Metabolite_Notdetected

Q: What about the Activity (Mus musculus [21]) of the same compound?
A: Active

Q: And the Activity [22]?
A: Non-Toxic

Q: Which AUC [5] does the source give for Cc1cc(OCC(=O)O)cc(C)c1Cc1cc(C#Cc2ccc([N+](=O)[O-])cc2)c(O)c(C(C)C)c1 here?
A: 756.9 ng·h/g

Q: What about the AUC [7] of the same compound?
A: 11.9 ng·h/g

Q: What about the Kp (in vivo) of the same compound?
A: 0.016
